These results are taken from PMC5677758 (Journal of the American Chemical Society, 2017).

The assay deals with T1, GBA3 (Homo sapiens, UniProt Q9H227).
T1 sequence (Q9H227 1-469): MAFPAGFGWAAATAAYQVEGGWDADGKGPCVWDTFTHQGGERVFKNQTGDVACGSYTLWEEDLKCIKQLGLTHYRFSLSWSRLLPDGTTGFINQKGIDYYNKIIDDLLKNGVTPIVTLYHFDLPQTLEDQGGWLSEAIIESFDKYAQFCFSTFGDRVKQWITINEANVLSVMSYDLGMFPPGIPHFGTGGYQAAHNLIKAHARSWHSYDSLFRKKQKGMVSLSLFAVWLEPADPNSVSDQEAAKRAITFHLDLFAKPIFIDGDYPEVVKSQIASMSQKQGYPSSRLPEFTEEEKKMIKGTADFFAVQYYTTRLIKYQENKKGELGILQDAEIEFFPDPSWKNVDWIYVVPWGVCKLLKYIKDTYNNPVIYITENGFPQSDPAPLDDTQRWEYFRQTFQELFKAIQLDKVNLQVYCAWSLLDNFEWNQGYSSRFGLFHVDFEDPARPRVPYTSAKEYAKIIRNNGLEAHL
Put plainly: GBA3 in vitro assay, homogenates of HEK293T overexpressing GBA3. Type of assay: biochemical. In a few lines:
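Lysate from HEK293T cells stably overexpressing human GBA3 was pretreated 30 min with 1 mM conduritol β epoxide to block GBA1. Assay in 100 mM Hepes pH 7.0 with 0.1% BSA for 1 h, with 0.05–5 mM 4MU-β-D-glucopyranoside plus inhibitor and no inhibitor preincubation. […] Duplicates; Ki from curve fit.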

As for `CCCCN1C[C@H](O)[C@@H](O)[C@H](O)[C@H]1CO` [compound 1, N-butyldeoxynojirimycin], the Ki (commonly a measure of affinity in units of concentration, obtained from inhibition or displacement) was over 1000 µM.
